Results reported in ChEMBL document CHEMBL4825688, “Synthesis, biological evaluation and molecular modeling of benzofuran piperidine derivatives as Aβ antiaggregant” (Eur J Med Chem, 2021).
Activity calls are given as the source filed them. No cut-off for these calls is given here.

Columns and labels:
[1] = biological target: T1, Amyloid-beta precursor protein (Homo sapiens, UniProt P05067); assay: Inhibition of amyloid beta(25 to 35) (unknown origin) binding to human SH-SY5Y cell plasma membrane at 10 uM measured after 20 mins by UV-vis microplate reader assay; format: cell membranes
T1 sequence (P05067 whole entry): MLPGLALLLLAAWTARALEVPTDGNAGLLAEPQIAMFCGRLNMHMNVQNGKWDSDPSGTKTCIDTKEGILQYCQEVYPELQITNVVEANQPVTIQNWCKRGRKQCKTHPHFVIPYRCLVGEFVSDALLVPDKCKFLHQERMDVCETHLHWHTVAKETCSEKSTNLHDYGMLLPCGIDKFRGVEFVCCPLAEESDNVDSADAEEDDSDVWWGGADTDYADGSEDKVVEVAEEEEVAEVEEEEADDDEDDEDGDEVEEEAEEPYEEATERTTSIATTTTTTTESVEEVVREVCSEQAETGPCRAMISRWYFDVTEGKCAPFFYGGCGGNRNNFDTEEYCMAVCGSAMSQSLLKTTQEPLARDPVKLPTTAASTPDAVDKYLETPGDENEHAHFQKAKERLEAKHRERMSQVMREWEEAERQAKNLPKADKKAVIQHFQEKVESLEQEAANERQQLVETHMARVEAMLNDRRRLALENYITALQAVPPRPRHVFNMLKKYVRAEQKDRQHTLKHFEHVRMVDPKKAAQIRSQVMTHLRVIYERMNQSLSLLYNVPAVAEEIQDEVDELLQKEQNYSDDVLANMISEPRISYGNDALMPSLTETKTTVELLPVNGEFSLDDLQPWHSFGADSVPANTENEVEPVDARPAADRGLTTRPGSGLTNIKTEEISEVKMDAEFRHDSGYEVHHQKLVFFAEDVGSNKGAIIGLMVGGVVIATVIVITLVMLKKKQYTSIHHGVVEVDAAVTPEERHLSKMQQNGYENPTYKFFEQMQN
How it was run: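 SH-SY5Y cells seeded 24 h, then fresh medium with Aβ25-35 (10 µM) ± compounds (10 µM) for 30, 60 and 120 min. After two PBS washes, bound peptide was stained with Congo red in PBS for 20 min and read at 540 nm. Values are % of untreated cells (100%).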

[2] = tested on: SH-SY5Y; assay: Neuroprotective activity against amyloid beta (25 to 35)-induced oxidative stress in human SH-SY5Y cells assessed as decrease in intracellular ROS production at 10 uM incubated with amyloid beta (25 to 35) for 24 hrs by DCFH-DA staining-based flow cytometric analysis; format: functional, cell-based
How it was run: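 SH-SY5Y (1×10⁶ cells/well) grown 24 h, then exposed to unaggregated Aβ25-35 (10 µM) ± compounds (10 µM) for 24 h at 37 °C. After three PBS washes, cells were loaded with DCFH-DA (10 µM) for 30 min, rinsed, pelleted at 1500 rpm for 5 min, resuspended in PBS and analyzed by flow cytometry (10,000 events). Mean ± SD of three experiments.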

[3] = tested on: SH-SY5Y; assay: Neuroprotective activity against amyloid beta (25 to 35)-induced cell damage in human SH-SY5Y cells assessed as viable at 10 uM by annexin-V and propidium iodide staining based flow cytometry analysis assay (reference value: 88.2 %); format: functional
How it was run: (§1)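 SH-SY5Y cells exposed to Aβ25-35 (10 µM) ± compounds (10 µM), then trypsinized, washed with PBS and pelleted at 1000 rpm for 3 min. Cells were stained with FITC-Annexin V and PI in binding buffer for 15 min at room temperature and analyzed by flow cytometry (10,000 events). Mean ± SD of three experiments.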

[4] = biological target: Cholinesterase (Homo sapiens, UniProt P06276); assay: Inhibition of recombinant human BuChe using S-butyrylthiocholine iodide as substrate measured after 7 mins by Ellman's method
Chain of Cholinesterase (P06276 whole entry): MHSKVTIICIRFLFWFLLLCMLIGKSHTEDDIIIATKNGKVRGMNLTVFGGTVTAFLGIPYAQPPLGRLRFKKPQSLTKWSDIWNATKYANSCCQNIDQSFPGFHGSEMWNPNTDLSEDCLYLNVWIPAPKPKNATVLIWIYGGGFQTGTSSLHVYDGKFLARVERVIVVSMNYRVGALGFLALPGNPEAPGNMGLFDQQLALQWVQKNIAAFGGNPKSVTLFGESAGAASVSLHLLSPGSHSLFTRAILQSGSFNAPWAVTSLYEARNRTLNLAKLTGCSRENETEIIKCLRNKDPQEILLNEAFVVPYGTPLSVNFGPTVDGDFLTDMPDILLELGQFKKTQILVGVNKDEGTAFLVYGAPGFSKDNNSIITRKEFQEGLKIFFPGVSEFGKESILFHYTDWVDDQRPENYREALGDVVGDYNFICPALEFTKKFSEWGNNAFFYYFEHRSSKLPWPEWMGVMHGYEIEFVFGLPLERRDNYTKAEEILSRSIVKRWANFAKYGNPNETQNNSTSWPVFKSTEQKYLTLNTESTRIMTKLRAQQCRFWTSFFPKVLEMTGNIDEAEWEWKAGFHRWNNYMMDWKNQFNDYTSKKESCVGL

[5] = biological target: T1, Amyloid-beta precursor protein; assay: Inhibition of human amyloid beta (25 to 35) self-induced aggregation at 100 uM after 48 hrs by thioflavin-T fluorescence relative to control
How it was run: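 Aβ25-35 (10 μM, DMSO stock diluted) incubated with test compound (100 μM) in 0.05 M potassium phosphate buffer (pH 7.4) containing 0.01 M NaCl, 37 °C, 48 h; then ThT (200 μM) in 50 mM glycine-NaOH (pH 8.0) added and fluorescence read. Mean ± SD of three experiments.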

[6] = species: Homo sapiens; assay: Selectivity index, ratio of IC50 for human BuChE to IC50 for human AChE
[7] = tested on: SH-SY5Y; assay: Neuroprotective activity against amyloid beta (25 to 35)-induced cell damage in human SH-SY5Y cells assessed as increase in neuronal viability measured after 24 hrs in presence of amyloid beta (25 to 35) by MTT assay; format: functional, cell-based; settings: dose 1-10 µM
[8] = tested on: SH-SY5Y; assay: Neuroprotective activity against amyloid beta (25 to 35)-induced cell damage assessed as cell viability in human SH-SY5Y cells by measuring ATP at 10 uM measured after 24 hrs in presence of amyloid beta (25 to 35) by CellTiter-Glo luminescent cell viability assay (reference value: 90.95 +/- 0.82 %); format: functional
[9] = biological target: Acetylcholinesterase (Homo sapiens, UniProt P22303); assay: Inhibition of recombinant human AChE using acetylthiocholine iodide as substrate measured after 7 mins by Ellman's method
Chain of Acetylcholinesterase (P22303 whole entry): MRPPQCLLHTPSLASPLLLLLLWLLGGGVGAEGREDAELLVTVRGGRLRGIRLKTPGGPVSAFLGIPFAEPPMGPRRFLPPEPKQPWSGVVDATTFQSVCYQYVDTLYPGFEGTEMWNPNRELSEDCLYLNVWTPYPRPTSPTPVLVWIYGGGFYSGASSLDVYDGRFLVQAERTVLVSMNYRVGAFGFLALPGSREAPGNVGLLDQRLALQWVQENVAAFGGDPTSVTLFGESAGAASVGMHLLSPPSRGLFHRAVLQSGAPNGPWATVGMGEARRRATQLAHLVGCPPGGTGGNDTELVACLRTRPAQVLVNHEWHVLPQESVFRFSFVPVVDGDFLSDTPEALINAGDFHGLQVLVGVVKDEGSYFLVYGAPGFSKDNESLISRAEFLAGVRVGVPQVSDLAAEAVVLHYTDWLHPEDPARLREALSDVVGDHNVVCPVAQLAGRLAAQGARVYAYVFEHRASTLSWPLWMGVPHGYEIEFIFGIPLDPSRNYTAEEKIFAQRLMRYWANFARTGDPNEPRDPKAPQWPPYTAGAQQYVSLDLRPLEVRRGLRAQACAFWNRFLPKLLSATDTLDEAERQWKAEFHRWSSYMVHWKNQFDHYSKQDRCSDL

[10] = tested on: SH-SY5Y; assay: Neuroprotective activity against amyloid beta (25 to 35)-induced cell damage in human SH-SY5Y cells assessed as necrotic cell at 10 uM by annexin-V and propidium iodide staining based flow cytometry analysis assay (reference value: 0 %); format: functional; how it was run: as §1
[11] = tested on: SH-SY5Y; assay: Neuroprotective activity against amyloid beta (25 to 35)-induced cell damage in human SH-SY5Y cells assessed as neuronal viability at 10 uM measured after 24 hrs in presence of amyloid beta (25 to 35) by MTT assay (reference value: 68.66 +/- 0.11 %); format: functional
[12] = tested on: SH-SY5Y; assay: Neuroprotective activity against amyloid beta (25 to 35)-induced cell damage in human SH-SY5Y cells assessed as late apoptotic cell at 10 uM by annexin-V and propidium iodide staining based flow cytometry analysis assay (reference value: 0.890 %); format: functional; how it was run: as §1
[13] = Cytotoxicity against human SH-SY5Y cells assessed as cell viability at 10 uM measured after 48 hrs by MTT assay relative to control
[14] = tested on: SH-SY5Y; assay: Neuroprotective activity against amyloid beta (25 to 35)-induced cell damage in human SH-SY5Y cells assessed as LDH release at 10 uM measured after 24 hrs in presence of amyloid beta (25 to 35) by LDH assay (reference value: 364.06 +/- 2.15 %); format: functional
[15] = tested on: SH-SY5Y; assay: Neuroprotective activity against amyloid beta (25 to 35)-induced cell damage in human SH-SY5Y cells assessed as early apoptotic cell at 10 uM by annexin-V and propidium iodide staining based flow cytometry analysis assay (reference value: 10.9 %); format: functional; how it was run: as §1
[16] = Antioxidant activity assessed as DPPH radical scavenging activity at 50 uM incubated for 1 hrs under light restrictive condition by UV-microplate reader assay relative to control; format: functional
How it was run: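 DPPH stock 56 mM and compound stock 500 mM in anhydrous methanol; compound at 50 µM final with DPPH in methanol. Absorbance read at 517 nm after 30 s shaking, then again after 1 h at room temperature in the dark. Scavenging % = (A control − A sample)/A control ×100.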

In the case of `Fc1ccc(CN2CCC(c3cc4ccccc4o3)CC2)cc1`, the “inhibition (INH)” value [1] is reported as “Active”, the Activity [2] is reported as “Active” and the Activity [3] is reported as 98.2%. The IC50 [4] was 55.8 µM, the inhibition [5] was 57.7% and the Selectivity Index [6] was 2.6. The Activity [7] was “Dose-Dependent Effect”, the Activity [8] was 104.56% and the IC50 [9] was 21.3 µM. The Activity [10] was 1.58%, the Activity [11] was 80.8% and the Activity [12] was 0.05%. The viability at 48 h, 10 µM ([13]; SH-SY5Y cells) was 101%, the Activity [14] was 287.37% and the Activity [15] was 1.2%. The Activity [16] was 10.8%.
With `Cc1c(C)c2c(c(C)c1O)CCC(C)(C(=O)O)O2` (stereo unspecified) the Activity [16] was 55.5%.
In the case of `COc1ccc(C(=O)c2c(C3CCN(Cc4ccccc4)CC3)oc3ccccc23)cc1`, the IC50 [4] is reported as 52.1 µM, the inhibition [5] is reported as 47.4% and the Selectivity Index [6] is reported as 1.07. For the same molecule, the Activity [8] was 100.79%, the IC50 [9] was 48.3 µM and the Activity [11] was 75.17%. It also gave a viability at 48 h, 10 µM ([13]; SH-SY5Y cells) of 107%, an Activity [14] of 285% and an Activity [16] of 17.6%.
`Clc1ccc(CN2CCC(c3cc4ccccc4o3)CC2)cc1` gave an IC50 [4] greater than 100 µM, an inhibition [5] of 24.4% and an IC50 [9] of 98.5 µM.
`COc1ccc(CN2CCC(c3oc4ccccc4c3C(=O)c3ccccc3)CC2)cc1OC` showed an IC50 [4] greater than 100 µM, an inhibition [5] of 42.9% and an IC50 [9] of 45.3 µM.
Molecule `COc1ccc(CN2CCC(c3cc4ccccc4o3)CC2)cc1OC` has an IC50 [4] of 64.6 µM, an inhibition [5] of 14.7% and a Selectivity Index [6] of 1.2. For the same molecule, the IC50 [9] was 52.8 µM.
Work on `COc1ccc(C(=O)c2c(C3CCN(Cc4cc(OC)ccc4OC)CC3)oc3ccccc23)cc1` yielded an IC50 [4] of 61.7 µM, an inhibition [5] of 46% and a Selectivity Index [6] of 1.01. It also gave an IC50 [9] of 61 µM.
For `COc1ccc(CN2CCC(c3cc4ccccc4o3)CC2)cc1`, the IC50 [4] was greater than 100 µM, the inhibition [5] was 8.04% and the IC50 [9] was 92.8 µM.
`COc1cc(/C=C/C(=O)O)ccc1O` gave an Activity [16] of 50%.
In the case of `c1ccc(CN2CCC(c3cc4ccccc4o3)CC2)cc1`, the “inhibition (INH)” value [1] is reported as “Active”, the Activity [2] is reported as “Active” and the Activity [3] is reported as 97.5%. For the same molecule, the IC50 [4] was 54.3 µM, the inhibition [5] was 55.4% and the Selectivity Index [6] was 10.8. The Activity [7] was “Dose-Dependent Effect”, the Activity [8] was 101.59% and the IC50 [9] was 5.07 µM. It also gave an Activity [10] of 0.03%, an Activity [11] of 88.91% and an Activity [12] of 0.55%. It also gave a viability at 48 h, 10 µM ([13]; SH-SY5Y cells) of 105%, an Activity [14] of 294.64% and an Activity [15] of 1.08%. The Activity [16] was 18.2%.
With `COc1ccc(OC)c(CN2CCC(c3oc4ccccc4c3C(=O)c3ccc(OC)c(OC)c3)CC2)c1` the IC50 [4] was 66.3 µM, the inhibition [5] was 37.4% and the Selectivity Index [6] was 1.19. For the same molecule, the IC50 [9] was 55.4 µM.
For `COc1ccc(CN2CCC(c3oc4ccccc4c3C(=O)c3ccc(OC)cc3)CC2)cc1`, the IC50 [4] was 59.7 µM, the inhibition [5] was 45% and the Selectivity Index [6] was 0.99. It also gave an IC50 [9] of 59.7 µM.
`COc1cc2c(cc1OC)C(=O)C(CC1CCN(Cc3ccccc3)CC1)C2` (stereo unspecified) [DONEPEZIL] gave an Activity [11] of 60.82% and a viability at 48 h, 10 µM ([13]; sh-sy5y) of 101%.
Molecule `c1ccc2oc(C3CCNCC3)cc2c1` has an IC50 [4] of 64.4 µM, an inhibition [5] of 45.5% and a Selectivity Index [6] of 1. For the same molecule, the IC50 [9] was 61.2 µM.
`Oc1ccc(CN2CCC(c3cc4ccccc4o3)CC2)cc1` showed an IC50 [4] of 64.6 µM, an inhibition [5] of 48.3% and a Selectivity Index [6] of 1.8. For the same molecule, the IC50 [9] was 34.9 µM, the viability at 48 h, 10 µM ([13]; SH-SY5Y cells) was 96.4% and the Activity [16] was 12.2%.
In the case of `COc1ccc(OC)c(CN2CCC(c3cc4ccccc4o3)CC2)c1`, the IC50 [4] is reported as 35.5 µM, the inhibition [5] is reported as 51.8% and the Selectivity Index [6] is reported as 0.04. The Activity [8] was 102.53%, the IC50 [9] was 23.9 µM and the Activity [11] was 79.09%. It also gave a viability at 48 h, 10 µM ([13]; SH-SY5Y cells) of 102%, an Activity [14] of 324.83% and an Activity [16] of 11.9%.
Work on `COc1ccc(CN2CCC(c3oc4ccccc4c3C(=O)c3ccccc3)CC2)cc1` yielded an IC50 [4] of 62.6 µM, an inhibition [5] of 42.2% and a Selectivity Index [6] of 0.6. For the same molecule, the IC50 [9] was 97.1 µM.
With `O=C(c1ccccc1)c1c(C2CCN(Cc3ccccc3)CC2)oc2ccccc12` the “inhibition (INH)” value [1] was “Active”, the Activity [2] was “Active” and the Activity [3] was 98.1%. For the same molecule, the IC50 [4] was greater than 100 µM, the inhibition [5] was 61.9% and the Activity [8] was 95.49%. It also gave an IC50 [9] of 41.3 µM, an Activity [10] of 0.52% and an Activity [11] of 76.06%. For the same molecule, the Activity [12] was 0.65%, the viability at 48 h, 10 µM ([13]; SH-SY5Y cells) was 107% and the Activity [14] was 316.05%. The Activity [15] was 0.77% and the Activity [16] was 21.6%.
In the case of `CCc1ccc(CN2CCC(c3cc4ccccc4o3)CC2)cc1`, the IC50 [4] is reported as greater than 100 µM, the inhibition [5] is reported as 19.9% and the IC50 [9] is reported as 64.2 µM.
`COc1ccc(OC)c(CN2CCC(c3oc4ccccc4c3C(=O)c3ccccc3)CC2)c1` gave an IC50 [4] of 33.5 µM, an inhibition [5] of 39.4% and a Selectivity Index [6] of 0.45. For the same molecule, the IC50 [9] was 58.2 µM.
Work on `COc1cc(/C=C/C(=O)CC(=O)/C=C/c2ccc(O)c(OC)c2)ccc1O` [CURCUMIN] yielded an Activity [11] of 45.95% and a viability at 48 h, 10 µM ([13]; SH-SY5Y cells) of 60%.
`COc1ccc(CN2CCC(c3oc4ccccc4c3C(=O)c3ccc(OC)c(OC)c3)CC2)cc1OC` gave an IC50 [4] of 62.2 µM, an inhibition [5] of 54.4% and a Selectivity Index [6] of 0.9. It also gave an IC50 [9] of 68 µM.
In the case of `Oc1ccc(/C=C/c2cc(O)cc(O)c2)cc1`, the Activity [16] is reported as 45.7%.
